# From ChEMBL document CHEMBL3286275, “Identification of 1-{2-[4-chloro-1'-(2,2-dimethylpropyl)-7-hydroxy-1,2-dihydrospiro[indole-3,4'-piperidine]-1-yl]phenyl}-3-{5-chloro-[1,3]thiazolo[5,4-b]pyridin-2-yl}urea, a potent, efficacious and orally bioavailable P2Y(1) antagonist as an antiplatelet agent” (Bioorg Med Chem Lett, 2014)
# Legend:
# Platelet = assay: Inhibition of ADP-induced platelet aggregation in platelet-rich human plasma; assay type: functional
# Outline: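 Human platelet-rich plasma; aggregation triggered by 10 µM ADP; IC50 determined.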
# Liver microsome [1] = assay: Metabolic stability in human liver microsomes assessed as compound remaining; assay type: ADME
# Outline: (§1)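 Liver microsome stability: percent of compound remaining after incubation with […] (3 µM microsomes in some cases).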
# Liver microsome [2] = assay: Metabolic stability in rat liver microsomes assessed as compound remaining; assay type: ADME; outline: as §1
# P2Y purinoceptor 1 = P2Y purinoceptor 1 (Homo sapiens, UniProt P47900); assay: Antagonist activity at P2Y1 receptor in human platelets by FLIPR assay in presence of 2-methylthio-ADP
# P2Y purinoceptor 1, sequence (P47900 whole entry): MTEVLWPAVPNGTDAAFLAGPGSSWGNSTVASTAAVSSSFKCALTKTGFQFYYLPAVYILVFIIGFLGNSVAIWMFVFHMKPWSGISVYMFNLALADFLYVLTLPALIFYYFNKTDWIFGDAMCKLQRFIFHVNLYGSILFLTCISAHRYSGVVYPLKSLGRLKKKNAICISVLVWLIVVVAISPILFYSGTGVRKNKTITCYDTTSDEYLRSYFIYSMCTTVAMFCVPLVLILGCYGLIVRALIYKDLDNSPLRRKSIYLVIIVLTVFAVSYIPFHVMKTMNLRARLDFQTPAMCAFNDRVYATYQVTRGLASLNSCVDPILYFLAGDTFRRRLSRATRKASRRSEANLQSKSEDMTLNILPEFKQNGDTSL
# Outline: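 Washed human platelets with endogenous P2Y1; calcium signalling read by FLIPR with reduced protein (~0.1% BSA); agonist 2-methylthio-ADP at 1 µM; IC50 given as mean ± SD.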
# Rattus norvegicus [3] = assay: Toxicity in rat assessed as prolongation of mesentric bleeding time at 10 mg/kg, po relative to control; assay type: organism-based; design: dose 10 mg/kg, route oral; settings: in vivo
# Outline: (§2)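 Pentobarbital-anesthetized rats dosed by oral gavage 1 h before bleeding-time induction. Vehicle was 1 ml/kg of 10% N,N-dimethylacetamide/90% dextrose 5% water, and compound was given at 0.3, 1, 3 and 10 mg/kg. Cuticle and mesenteric bleeding times were measured and expressed as fold prolongation relative to vehicle. Group sizes were indicated per group.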
# Rattus norvegicus [4] = assay: Antithrombotic activity in pentobarbital anesthetized rat assessed as reduction in FeCl2-induced thrombus weight at 10 mg/kg, po administered 1 hr prior to FeCl2 challenge; assay type: functional; design: scale not given: the % may be the effect or the level left
# Outline: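 Pentobarbital-anesthetized rats; vehicle (1 ml/kg of 10% N,N-dimethylacetamide/90% dextrose 5% water) or 0.3, 1, 3, 10 mg/kg by oral gavage 1 h before FeCl2-induced carotid thrombosis or cuticle/mesenteric bleeding time. End points were thrombus weight and blood flow. Blood was drawn at the end of the thrombosis protocol for ex vivo aggregation. ID50 values derived; SEM reported.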
# Rattus norvegicus [5] = assay: Toxicity in rat assessed as prolongation of cuticle bleeding time at 10 mg/kg, po relative to control; assay type: organism-based; design: dose 10 mg/kg, route oral; settings: in vivo; outline: as §2
# Rattus norvegicus [6] = assay: Antithrombotic activity in po dosed pentobarbital anesthetized rat assessed as reduction in FeCl2-induced thrombus weight administered 1 hr prior to FeCl2 challenge
SMILES,IC50 (Platelet),Stability (Liver microsome [1]),Stability (Liver microsome [2]),IC50 (P2Y purinoceptor 1),also measured
CN(C)S(=O)(=O)c1ccc(O)c2c1C1(CCN(CC(C)(C)C)CC1)CN2c1ccccc1NC(=O)Nc1ccc(OC(F)(F)F)cc1,420 nM,21%,75%,0.13 nM,–
CC(C)(C)CN1CCC2(CC1)CN(c1ccccc1NC(=O)Nc1ccc(OC(F)(F)F)cc1)c1cccc(O)c12,–,–,–,> 150 nM,–
CC(C)(C)CN1CCC2(CC1)CN(c1ccccc1NC(=O)Nc1ccc(OC(F)(F)F)cc1)c1cc(O)ccc12,–,–,–,4.6 nM,–
COC(=O)[C@H](c1ccccc1Cl)N1CCc2sccc2C1 [CLOPIDOGREL],–,–,–,–,fold change (FC) (Rattus norvegicus [3]): 8.2; Activity (Rattus norvegicus [4]): 67%; fold change (FC) (Rattus norvegicus [5]): 6.2
CC(C)(C)CN1CCC2(CC1)CN(c1ccccc1NC(=O)Nc1ccc(C(F)(F)F)cc1)c1c(O)ccc(Cl)c12,400 nM,93%,93%,0.08 nM,–
CC(C)(C)CN1CCC2(CC1)CN(c1ccccc1NC(=O)Nc1ccc(OC(F)(F)F)cc1)c1c(O)ccc(F)c12,920 nM,78%,70%,0.37 nM,–
CC(C)(C)CN1CCC2(CC1)CN(c1ccccc1NC(=O)Nc1ccc(OC(F)(F)F)cc1)c1ccccc12,–,–,–,–,IC50 (Rattus norvegicus [6]): 470 nM
CC(C)(C)CN1CCC2(CC1)CN(c1ccccc1NC(=O)Nc1ccc(OC(F)(F)F)cc1)c1ccc(O)cc12,–,–,–,> 150 nM,–
